From PubChem BioAssay
An excerpt weighted towards active compounds, which were near 2% of everything screened.
C2C12 statin – suppressors of simvastatin-induced myotoxicity in C2C12 myotubes; ATP luminescence, 48 h; scaled: DMSO 0, geranylgeraniol control 100; rescue of ATP level, % at 7.49 µM; hit rate 0.78% among 330,000; AID 602340;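 active = mean ATP rescue above about 67%, or every replicate alone reaching that limit, limit read from the data, passing the limit was not always enough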;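 note: myotubes were challenged with 10 µM simvastatin during compound exposure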
CDK5 inh – blocks human CDK5/p35 kinase activity; inhibition, % at 10 µM; Recombinant CDK5/p35, ADP-Glo luminescence, 60 min; hit rate 0.01% among 330,000; AID 488839;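 active = highest replicate inhibition of at least 50% and at least 75% of replicates reaching 50%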;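 note: plate controls were DMSO neutral control for no effect and GW8510 at 10 µM for full effect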
CAL PDZ FP-1 – human CAL PDZ-peptide interaction inhibition. Q9HD26. purified CAL PDZ, TMR-peptide fluorescence polarization, 1 h. inhibition, % at 20 µM. hit rate 0.02% among 330,000;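 active = highest replicate inhibition of at least 40%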;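 note: plate controls were DMSO neutral control wells for no effect and unlabeled competitor peptide control wells for full effect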
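System: tagged CAL PDZ domain. Schedule: 1 h room-temperature incubation prior to read. Signal: fluorescence polarization (mP). Measure: percent inhibition from loss of millipolarization.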
CAL PDZ FP-2 – inhibitors of human CAL PDZ peptide binding | purified CAL PDZ, TMR-peptide fluorescence polarization, 1 h | Q9HD26 | hit rate 0.92% among 300,000 | inhibition, % at 24.9 µM;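 active = mean inhibition of at least 30% with at least half of replicates also reaching 30%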;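 note: 0% = DMSO neutral control and 100% = excess unlabeled competitor peptide PRC23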
dFosB activator – enhances mouse delta FosB homodimer DNA binding; activation, % at 25 µM; P13346; hit rate 0.99% among 340,000; purified delta FosB, TAMRA-CDK5 oligo fluorescence polarization; percent of positive-control signal above neutral wells;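 active = mean activation above about 17%, with every replicate also reaching it, limit read from the data, passing the limit was not always enough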
Target sequence (P13346 whole entry, looked up): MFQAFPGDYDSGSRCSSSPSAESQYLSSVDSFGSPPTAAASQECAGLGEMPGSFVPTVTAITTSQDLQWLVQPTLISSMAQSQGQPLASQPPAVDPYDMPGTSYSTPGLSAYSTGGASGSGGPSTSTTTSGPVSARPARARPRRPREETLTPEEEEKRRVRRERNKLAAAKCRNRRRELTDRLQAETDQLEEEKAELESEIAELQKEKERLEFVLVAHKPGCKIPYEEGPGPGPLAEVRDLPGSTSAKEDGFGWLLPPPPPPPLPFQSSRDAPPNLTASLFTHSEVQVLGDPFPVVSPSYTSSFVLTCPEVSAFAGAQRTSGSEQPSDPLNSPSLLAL
S100A4 inh HTS – blocks human S100A4 binding to myosin IIA peptide; P26447; S100A4/TAMRA-MyoIIA peptide fluorescence polarization; inhibition, % at 10.7 µM; hit rate 0.14% among 360,000; AID 652163;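 active = mean inhibition of at least 70% across replicates, with every replicate also reaching that level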
Target sequence (P26447 whole entry, looked up): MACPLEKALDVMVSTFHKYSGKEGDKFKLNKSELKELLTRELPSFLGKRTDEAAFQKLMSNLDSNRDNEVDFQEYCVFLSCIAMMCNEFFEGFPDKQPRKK
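Material: S100A4 monomer protein | Medium: HEPES pH 7.2 with CaCl2, KCl, NaCl, DTT, Triton | Reagent: Labelled myosin peptide probe, 5 nM | Doses: One dose per compound | Times: 5 min incubation before reading | Benchmarks: Neutral control DMSO, positive control TFP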
The depositor's hits bear a star; nt = no result given.

SMILES | C2C12 statin | CDK5 inh | CAL PDZ FP-1 | CAL PDZ FP-2 | dFosB activator | S100A4 inh HTS
O=C(O)CC(=O)NC12CC3CC(CC(C3)C1)C2 | 5.7 | -1.8 | -0.2 | 0.7 | 4.0 | nt
COc1cccc(C(=O)NC2CCCc3ccccc32)c1 (stereo unspecified) | 10.2 | -0.1 | 2.1 | -3.6 | -5.2 | -7.5
O=C(Nc1ccc(N2CCCC2)cc1)c1ccccc1F | -43.8 | 4.6 | -0.9 | 1.4 | 25.8* | nt
CCc1ccc(NC(=O)NNC(=O)c2ccc3ccccc3c2O)cc1 | 3.2 | -0.9 | -2.5 | -2.8 | 6.7 | -7.8
COc1ccc([N+](=O)[O-])cc1NC(=O)CCS(=O)(=O)c1ccc(Br)cc1 | 28.9 | -1.2 | 1.0 | -2.6 | -4.7 | 1.3
COc1ccc(CC(=O)Nc2cccc(-c3nnc(-c4ccco4)o3)c2)cc1 | nt | -1.2 | -4.8 | -1.6 | 66.5* | nt
CC(/C=C/c1ccc2c(c1)OCO2)=N\NC(=O)COc1ccccc1C | 8.8 | 0.0 | -0.8 | -1.4 | 14.9 | nt
Cc1ccc(CNC(=O)COC(=O)c2cncc(Br)c2)cc1 | -5.9 | 0.1 | -0.5 | 5.1 | 1.1 | 0.2
O=C(N/N=C/c1cc(Br)ccc1O)c1ccncc1 | 15.4 | 1.2 | nt | 112.9* | -9.3 | -6.0
CCOC(=O)C1(Cc2ccc(Cl)cc2)CCN(Cc2cnc(N)nc2)CC1 | -8.0 | 0.1 | 0.8 | -1.4 | -2.7 | -10.9
Nc1c(N)c2ccccc2oc1=O | 57.8 | -0.3 | -1.2 | nt | -3.3 | nt
COC(=O)c1cc(NC(=O)C2COc3ccccc3O2)ccc1Cl (stereo unspecified) | 30.3 | -0.5 | -3.1 | nt | -10.5 | nt
Nc1c2c(nc3ccc(Br)cc13)N(c1ccccc1)CC2 | -72.6 | -1.6 | -0.9 | -5.5 | -30.5 | nt
Cc1ccc(C(=O)NCC2(c3ccccc3)CCCC2)cc1 | 121.0* | 0.7 | -1.0 | -0.8 | 3.3 | nt
Cc1cc(C)nc(SCC(=O)NC2=NN=C(c3ccc(Br)cc3)CS2)n1 | 145.1* | -0.8 | -2.8 | nt | -1.7 | nt
COc1cccc(CC(=O)OCC(=O)NC2(C#N)CCCCC2)c1 | -1.1 | 1.6 | -1.5 | 2.4 | -2.2 | -7.2
CCOc1ccc(NC(=O)c2ccc(NC(=O)COC(=O)Cc3ccc(OC)cc3)cc2)cc1 | -4.2 | 4.1 | -0.9 | -4.0 | 0.6 | -2.7
CCc1cc(-c2nc(N)ncc2-c2ccc(Br)cc2)c(O)cc1OC | 23.5 | 0.9 | -2.1 | -14.6 | -3.2 | -5.8
COc1ccccc1C(=O)NNC(=O)c1ccc(NC(=O)C(C)C)cc1 | nt | -0.2 | -1.8 | 65.5* | 1.7 | -4.9
COc1ccc(NC(=O)N(C)C[C@H]2Oc3c(NC(=O)NC(C)C)cccc3C(=O)N([C@H](C)CO)C[C@@H]2C)cc1 | 96.2* | 1.2 | -1.5 | 2.3 | 1.6 | -3.0
O=C(CCN1C(=O)/C(=C/c2ccc(F)cc2)SC1=S)Nc1cccnc1 | 13.1 | -0.2 | -2.2 | -2.8 | 19.3* | -4.4
COc1ccc(N=c2cc(-c3ccc(O)cc3)oc3ccccc23)cc1 | nt | -1.6 | -1.9 | -1.2 | 42.0* | -2.4
COc1ccc(S(=O)(=O)Nc2ccc3c(c2)C(=O)N([C@H](C)CO)C[C@H](C)[C@H](CN(C)S(=O)(=O)c2ccc(F)cc2)OCCCC[C@H](C)O3)cc1 | 107.4* | nt | nt | nt | nt | 6.8
O=[N+]([O-])c1ccc(/C=N/Nc2nc(-c3ccccc3)c3cc(Br)ccc3n2)o1 | nt | -0.5 | 1.3 | 0.7 | 22.9* | nt
S=C1NCCN1CC1CCN(CCC23CC4CC(CC(C4)C2)C3)CC1 | -0.9 | 0.0 | -0.3 | -6.7 | 0.9 | -17.2
SMILES | C2C12 statin | CDK5 inh | CAL PDZ FP-1 | CAL PDZ FP-2 | dFosB activator | S100A4 inh HTS
O=C(CCS(=O)(=O)c1cccs1)Nc1ccc(C(=O)NCc2ccccc2)cc1 | 9.8 | -1.4 | nt | -2.5 | -4.7 | nt
COc1ccc(OCC(=O)N2CCN(S(=O)(=O)c3ccc(Cl)s3)CC2)cc1 | 0.7 | -0.1 | -0.3 | -10.0 | -0.9 | 144.4*
O=C(CCC(=O)N1CCOc2ccccc21)NC1CCCCCC1 | 1.7 | 0.5 | 0.1 | 0.0 | -0.9 | 2.8
Cc1cc(N/N=C/c2ccc(O)cc2)c2cccc(C)c2n1 | 1.3 | 3.8 | 6.2 | -3.8 | 104.8* | -1.7
COCN(C#N)c1nc(N(C)C)nc(N(C)C)n1 | nt | -0.3 | -0.4 | 97.4* | 0.1 | -0.3
O=C(Nc1ccc(S(=O)(=O)N2CCCC2)cc1)c1ccc(OCC2CCCO2)cc1 (stereo unspecified) | -3.3 | 0.7 | -3.2 | 52.6* | -8.9 | -6.0
OC(CNCCc1ccc(Cl)cc1)COc1ccc2ccccc2c1 (stereo unspecified) | 6.3 | 2.8 | -1.1 | -6.8 | 3.6 | 9.8
CC(C)C#Cc1ccc2c(c1)O[C@@H](CN(C)C(=O)c1cnccn1)[C@@H](C)CN([C@@H](C)CO)S2(=O)=O | 16.0 | nt | nt | nt | nt | -4.4
Oc1ccc(CCNc2c3ccccc3nc3ccccc23)cc1O | 38.7 | 2.8 | -1.1 | -5.2 | 70.9* | 1.6
Cc1n[nH]c(C)c1CCN(C)Cc1cn(C)nc1-c1ccc2c(c1)OCCO2 | -0.7 | -0.1 | -0.3 | 101.8* | 4.7 | -3.4
COC(=O)c1ccccc1SCC(=O)Nc1ccc(N2CCOCC2)cc1 | nt | -0.7 | -2.0 | 64.1* | 3.4 | -0.4
Cc1ccc(-c2ccc3c(c2)O[C@H](CN(C)Cc2ccc(F)cc2)[C@H](C)CN([C@@H](C)CO)S3(=O)=O)cc1 | -45.6 | nt | nt | nt | nt | -2.1
CC1CN(C(=O)c2ccccc2Oc2ccccc2)CC(C)O1 (stereo unspecified) | nt | -1.1 | -2.2 | -0.3 | 0.2 | 1.7
COc1ccc2cc(N3CCCC3=O)ccc2c1 | 4.9 | 0.1 | -0.6 | 84.9* | 1.8 | 0.7
CCOC(=O)c1cc2cc(CC(=O)c3ccc(OCC)cc3O)ccc2o1 | 96.8* | 1.7 | nt | 3.6 | -2.7 | nt
O=C(CNc1cccc(F)c1)N1CCc2ccccc2C1 | 117.9* | -0.8 | 0.0 | -7.7 | 1.5 | 0.2
CCS(=O)(=O)NCC[C@H]1CC[C@@H](NC(=O)Cc2ccccn2)[C@H](CO)O1 | -2.1 | nt | nt | nt | nt | 15.3
CCc1ccc2nc(NC(=O)Cn3cnc4ccccc4c3=O)sc2c1 | -3.4 | 2.9 | -2.1 | -9.9 | 154.4* | 1.4
Cc1ccc(S(=O)(=O)N2CCN(c3nc(CN4CCCC4)nc4sc(C)c(C)c34)CC2)cc1 | -5.1 | 0.4 | -1.7 | -3.3 | 10.1 | -10.0
O=C(NCc1ccc2c(c1)OCO2)c1cc2n(n1)C(C(F)(F)F)CC(c1ccc3c(c1)OCO3)N2 (stereo unspecified) | 19.9 | 1.8 | nt | 1.0 | 21.1* | nt
COc1cc(C2NC(C(=O)O)Cc3c2[nH]c2ccccc32)cc(OC)c1OC (stereo unspecified) | -12.0 | 0.5 | -2.5 | -4.1 | 1.9 | nt
C[C@H](CO)N1C[C@H](C)[C@H](CN(C)Cc2ccc(Cl)c(Cl)c2)Oc2c(NC(=O)Nc3ccc(F)cc3)cccc2C1=O | -18.2 | nt | nt | nt | nt | -2.1
Cc1nc2ccccc2c(=O)n1NC(=O)C1CCCCC1 | 9.4 | -0.2 | -2.2 | -1.1 | -0.5 | nt
